Test results reported in ChEMBL document CHEMBL4330160, “Prenylated Indole Diterpene Alkaloids from a Mine-Soil-Derived Tolypocladium sp” (J Nat Prod, 2019).
In brackets after ≈: the same amount, converted by molar mass. Activity calls are given as the source filed them. The calls are words filed in the database; no cut-off is given here.

Key:
[1] = system: Alternaria sp. 'fragaria'; assay: Antifungal activity against Alternaria fragaria after 3 to 7 days by microbroth dilution method; format: functional
Outline: (§1)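 Microbroth dilution with fungal cultures at 10^4 mycelia fragments/mL. Test samples and ketoconazole were 1 mg/mL DMSO stocks. 180 μL culture plus 20 μL stock in the first well gave 100 μg/mL final, followed by serial dilution. Run in triplicate, incubated at 28 °C for 3−7 days, and MIC determined.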

Rhizoctonia solani = assay: Antifungal activity against Rhizoctonia solani after 3 to 7 days by microbroth dilution method; format: functional, organism-based; outline: as §1
Alternaria solani = assay: Antifungal activity against Alternaria solani Sorauer after 3 to 7 days by microbroth dilution method; format: functional, organism-based; outline: as §1
Staphylococcus aureus = assay: Antibacterial activity against Methicillin-resistant Staphylococcus aureus after 3 to 7 days by broth dilution assay; format: functional
Outline: (§2)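 Modified broth dilution with bacterial suspensions at 10^6 CFU/mL. Test and ciprofloxacin control stocks were 1 mg/mL in DMSO. Serial dilution and MIC read-out followed the antifungal microdilution procedure.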

Fusarium oxysporum = assay: Antifungal activity against Fusarium oxysporum Schlecht after 3 to 7 days by microbroth dilution method; format: functional, organism-based; outline: as §1
Alternaria alternata = assay: Antifungal activity against Alternaria alternata after 3 to 7 days by microbroth dilution method; format: functional
Outline: (§3)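 Microbroth dilution with fungal inoculum at 10^4 mycelial fragments/mL. Stock solutions were 1 mg/mL in DMSO. 20 μL stock was added to 180 μL culture, giving a top final concentration of 100 μg/mL, then serially diluted, in triplicate. Plates were held at 28 °C for 3–7 days and read for MIC; ketoconazole was the positive control.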

Verticillium dahliae = assay: Antifungal activity against Verticillium dahliae Kleb after 3 to 7 days by microbroth dilution method; format: functional; outline: as §3
Sclerotinia sclerotiorum = assay: Antifungal activity against Sclerotinia sclerotiorum after 3 to 7 days by microbroth dilution method; format: functional; outline: as §3
Corynespora cassiicola = assay: Antifungal activity against Corynespora cassiicola after 3 to 7 days by microbroth dilution method; format: functional; outline: as §3
Botrytis cinerea = assay: Antifungal activity against Botrytis cinerea Pers. after 3 to 7 days by microbroth dilution method; format: functional; outline: as §3
[2] = Antifungal activity against Cercospora personata after 3 to 7 days by microbroth dilution method; format: functional; conditions: Nothopassalora personata; outline: as §3
MHCC97H = assay: Cytotoxicity against human MHCC97H cells after 48 hrs by CCK8 assay; format: functional, cell-based
Outline: (§4)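 Cultured in DMEM with 10% FBS at 37 °C under 5% CO2. After a 16 h attachment, cells were treated with varying concentrations for 48 h. CCK-8 absorbance was expressed as percent of control and IC50 derived by sigmoidal curve fitting; camptothecin was the positive control.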

LoVo = assay: Cytotoxicity against human LoVo cells after 48 hrs by CCK8 assay; format: functional, cell-based; outline: as §4
[3] = Cytotoxicity against human MGC cells after 48 hrs by CCK8 assay; format: functional, cell-based
Outline: (§5)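 Cells grown in DMEM with 10% FBS at 37 °C, 5% CO2. Seeded at 5000 cells/well and left 16 h, then exposed to a range of concentrations in growth medium for 48 h. Viability read by CCK-8 absorbance as percent of untreated control. IC50 taken from a sigmoidal curve; camptothecin was the positive control.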

Bacillus cereus = assay: Antibacterial activity against Bacillus cereus after 3 to 7 days by broth dilution assay; format: functional
A549 = assay: Cytotoxicity against human A549 cells after 48 hrs by CCK8 assay; format: functional, cell-based; conditions: A549, 48 h; outline: as §5
MDA-MB-231 = assay: Cytotoxicity against human MDA231 cells after 48 hrs by CCK8 assay; format: functional, cell-based; conditions: MDA-MB-231, 48 h
Outline: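 MDA231 cells kept in DMEM with 10% FBS at 37 °C, 5% CO2. Seeded at 10 000 cells/well and settled 16 h, then given graded concentrations for 48 h. Viability measured by CCK-8 absorbance relative to control cells, with IC50 from a sigmoidal fit; camptothecin served as the positive control.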

LN-229 = assay: Cytotoxicity against human LN229 cells after 48 hrs by CCK8 assay; format: functional, cell-based; conditions: LN-229, 48 h; outline: as §5
Homo sapiens = organism: Homo sapiens; assay: Cytotoxicity against human T1224 cells in patient-derived organoid model after 48 hrs by CCK8 assay; format: functional, cell-based
Outline: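 Patient-derived HCC cells (50 000) were embedded in Matrigel, set 20 min at 37 °C, then grown 6–8 days in DMEM/F12 with B27, 0.01% BSA, 2 mM glutamine, penicillin/streptomycin, 10 ng/mL FGF basic, 50 ng/mL EGF and 50 ng/mL HGF to form organoids. Medium was changed every 2 days.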

Huh-7 = assay: Cytotoxicity against human HuH7 cells after 48 hrs by CCK8 assay; format: functional, cell-based; conditions: Huh-7, 48 h; outline: as §5
Micrococcus luteus = assay: Antibacterial activity against Micrococcus lysodeikticus after 3 to 7 days by broth dilution assay; format: functional
Klebsiella aerogenes = assay: Antibacterial activity against Enterobacter aerogenes after 3 to 7 days by broth dilution assay; format: functional
Bacillus subtilis = assay: Antibacterial activity against Bacillus subtilis after 3 to 7 days by broth dilution assay; format: functional
Salmonella paratyphi = assay: Antibacterial activity against Bacterium paratyphosum after 3 to 7 days by broth dilution assay; format: functional, Salmonella enterica subsp. enterica serovar Paratyphi A; conditions: Salmonella enterica; outline: as §2

Structure (SMILES) | MIC [1] [µg/mL] | Activity (Rhizoctonia solani) | Activity (Alternaria solani) | MIC (Staphylococcus aureus) [µg/mL] | Activity (Fusarium oxysporum) | other results
CC(C)(O)[C@H]1O[C@H]2CC[C@@]3(C)[C@@](O)(CC[C@H]4Cc5c([nH]c6cccc(C[C@H](O)C(C)(C)Cl)c56)[C@@]43C)[C@]23O[C@@H]3[C@@H]1O | 6.25 to 50 (≈ 10.9 to 87.1 µM) | Active | Active | 50 (≈ 87.1 µM) | Active | –
CC(C)(O)[C@H]1O[C@H]2CC[C@@]3(C)[C@@](O)(CC[C@H]4Cc5c([nH]c6cc(C[C@H](O)C(C)(C)Cl)ccc56)[C@@]43C)[C@]23O[C@@H]3[C@@H]1O | 6.25 to 50 (≈ 10.9 to 87.1 µM) | Active | Active | – | Active | –
COC(C)(C)[C@@H](O)Cc1cccc2[nH]c3c(c12)C[C@@H]1CC[C@@]2(O)[C@@]45O[C@@H]4[C@H](O)[C@@H](C(C)(C)O)O[C@H]5CC[C@]2(C)[C@@]31C | 6.25 to 50 (≈ 11 to 87.8 µM) | Active | Active | – | Active | –
CC(C)(O)[C@@H](O)Cc1cccc2[nH]c3c(c12)C[C@@H]1CC[C@@]2(O)[C@@]45O[C@@H]4[C@@H]4O[C@H]([C@H]6OC6(C)C)OC(C)(C)[C@H]4O[C@H]5CC[C@]2(C)[C@@]31C | 6.25 to 50 (≈ 9.8 to 78.4 µM) | Active | Active | – | Active | –
CC(=O)N1CCN(c2ccc(OCC3COC(Cn4ccnc4)(c4ccc(Cl)cc4Cl)O3)cc2)CC1 (configuration not stated) [KETOCONAZOLE] | 0.78 (≈ 1.47 µM) | – | – | – | – | MIC (Alternaria alternata): 0.78 to 1.56 µg/mL (≈ 1.47 to 2.94 µM); MIC (Verticillium dahliae): 0.78 to 1.56 µg/mL (≈ 1.47 to 2.94 µM); MIC (Sclerotinia sclerotiorum): 0.78 to 1.56 µg/mL (≈ 1.47 to 2.94 µM); MIC (Corynespora cassiicola): 0.78 to 1.56 µg/mL (≈ 1.47 to 2.94 µM); MIC (Botrytis cinerea): 0.78 to 1.56 µg/mL (≈ 1.47 to 2.94 µM); MIC [2]: 0.78 to 1.56 µg/mL (≈ 1.47 to 2.94 µM)
CC(C)=CCc1cccc2[nH]c3c(c12)C[C@@H]1CC[C@@]2(O)[C@@]45O[C@@H]4[C@H](O)[C@@H](C(C)(C)O)O[C@H]5CC[C@]2(C)[C@@]31C | 6.25 to 50 (≈ 12 to 95.8 µM) | Active | Active | 12.5 (≈ 24 µM) | Active | IC50 (MHCC97H): 16.3 to 37.8 µM; IC50 (LoVo): 16.3 to 37.8 µM; IC50 [3]: 16.3 to 37.8 µM; MIC (Alternaria alternata): 6.25 to 25 µg/mL (≈ 12 to 47.9 µM); MIC (Bacillus cereus): 25 µg/mL (≈ 47.9 µM); MIC (Verticillium dahliae): 6.25 to 25 µg/mL (≈ 12 to 47.9 µM); IC50 (A549): 16.3 to 37.8 µM; IC50 (MDA-MB-231): 16.3 to 37.8 µM; IC50 (LN-229): 16.3 to 37.8 µM; MIC (Sclerotinia sclerotiorum): 6.25 to 25 µg/mL (≈ 12 to 47.9 µM); MIC (Corynespora cassiicola): 6.25 to 25 µg/mL (≈ 12 to 47.9 µM); MIC (Botrytis cinerea): 6.25 to 25 µg/mL (≈ 12 to 47.9 µM); Activity (Homo sapiens): Active; MIC [2]: 6.25 to 25 µg/mL (≈ 12 to 47.9 µM); IC50 (Huh-7): 16.3 to 37.8 µM
O=C(O)c1cn(C2CC2)c2cc(N3CCNCC3)c(F)cc2c1=O [CIPROFLOXACIN] | – | – | – | 1.56 (≈ 4.71 µM) | – | MIC (Micrococcus luteus): 0.78 to 1.56 µg/mL (≈ 2.35 to 4.71 µM); MIC (Klebsiella aerogenes): 0.78 to 1.56 µg/mL (≈ 2.35 to 4.71 µM); MIC (Bacillus cereus): 0.78 µg/mL (≈ 2.35 µM); MIC (Bacillus subtilis): 0.78 to 1.56 µg/mL (≈ 2.35 to 4.71 µM); MIC (Salmonella paratyphi): 0.78 to 1.56 µg/mL (≈ 2.35 to 4.71 µM)
CC(C)=C[C@H]1O[C@H]2[C@H]3O[C@@]34[C@H](CC[C@@]3(C)[C@@]4(O)CC[C@H]4Cc5c([nH]c6cccc(C[C@H](O)C(C)(C)O)c56)[C@@]43C)O[C@@H]2C(C)(C)O1 | 6.25 to 50 (≈ 10.1 to 80.4 µM) | Active | Active | – | Active | –
CC[C@@]1(O)C(=O)OCc2c1cc1n(c2=O)Cc2cc3ccccc3nc2-1 [CAMPTOTHECIN] | – | – | – | – | – | IC50 (MHCC97H): 0.00032 to 0.0318 µM; IC50 (LoVo): 0.00032 to 0.0318 µM; IC50 [3]: 0.00032 to 0.0318 µM; IC50 (A549): 0.00032 to 0.0318 µM; IC50 (MDA-MB-231): 0.00032 to 0.0318 µM; IC50 (LN-229): 0.00032 to 0.0318 µM; IC50 (Huh-7): 0.00032 to 0.0318 µM
CC(C)(Cl)[C@H](O)Cc1ccc2c3c([nH]c2c1)[C@@]1(C)[C@@H](CC[C@@]2(O)[C@@]45O[C@@H]4[C@@H]4O[C@H]([C@H]6OC6(C)C)OC(C)(C)[C@H]4O[C@H]5CC[C@@]21C)C3 | 6.25 to 50 (≈ 9.52 to 76.2 µM) | Active | Active | – | Active | –
CC(C)=CCc1cccc2[nH]c3c(c12)C[C@@H]1CC[C@]2(O)[C@](C)(CCC(=O)[C@@]24O[C@@H]4[C@@H]2O[C@H](C=C(C)C)OC(C)(C)[C@@H]2O)[C@@]31C | – | Active | Active | 12.5 to 25 (≈ 20.7 to 41.4 µM) | Active | MIC (Micrococcus luteus): 12.5 to 25 µg/mL (≈ 20.7 to 41.4 µM); MIC (Klebsiella aerogenes): 12.5 to 25 µg/mL (≈ 20.7 to 41.4 µM); MIC (Bacillus cereus): 12.5 to 25 µg/mL (≈ 20.7 to 41.4 µM); MIC (Bacillus subtilis): 12.5 to 25 µg/mL (≈ 20.7 to 41.4 µM); MIC (Salmonella paratyphi): 12.5 to 25 µg/mL (≈ 20.7 to 41.4 µM)
CC(C)=C[C@H]1O[C@H]2[C@H]3O[C@@]34[C@H](CC[C@@]3(C)[C@@]4(O)CC[C@H]4Cc5c([nH]c6cc(C[C@H](O)C(C)(C)O)ccc56)[C@@]43C)O[C@@H]2C(C)(C)O1 | 6.25 to 50 (≈ 10.1 to 80.4 µM) | Active | Active | – | Active | –
CC(C)=C[C@H]1O[C@H]2[C@H]3O[C@@]34[C@H](CC[C@@]3(C)[C@@]4(O)CC[C@H]4Cc5c([nH]c6cccc(C[C@H](O)C(C)(C)Cl)c56)[C@@]43C)O[C@@H]2C(C)(C)O1 | 6.25 to 50 (≈ 9.76 to 78.1 µM) | Active | Active | – | Active | –
